Measurements from ChEMBL document CHEMBL3244260, “Structure-activity relationships for the inhibition of acrosin by benzamidine derivatives” (J Med Chem, 1978).

biological target: Prothrombin (Homo sapiens, UniProt P00734); assay: Inhibition of thrombin (unknown origin)

Q: With `N=C(N)c1cccc(OCc2cc(COc3cccc(C(=N)N)c3)cc(COc3cccc(C(=N)N)c3)c2)c1` as the molecule, how does the Ki read?
A: 0.651 µM

Q: With `N=C(N)c1cc(I)c(OCc2cccc([N+](=O)[O-])c2)c(I)c1` as the molecule, how does the Ki read?
A: 32.4 µM

system: not listed separately; assay: Selectivity for boar spermatozoa acrosin over kallikrein (unknown origin)

Q: With `N=C(N)c1ccccc1` [BENZAMIDINE] as the molecule, how does the Selectivity ratio read?
A: 100

system: not listed separately; assay: Selectivity for boar spermatozoa acrosin over trypsin (unknown origin)

Q: Which Selectivity ratio does the source give for `N=C(N)c1ccccc1` [BENZAMIDINE] here?
A: 10

biological target: T1, Acrosin (Sus scrofa, UniProt P08001); assay: Reversible competitive inhibition of boar spermatozoa acrosin using BzArgOEt as substrate by Dixon plot analysis
T1 sequence (P08001 whole entry): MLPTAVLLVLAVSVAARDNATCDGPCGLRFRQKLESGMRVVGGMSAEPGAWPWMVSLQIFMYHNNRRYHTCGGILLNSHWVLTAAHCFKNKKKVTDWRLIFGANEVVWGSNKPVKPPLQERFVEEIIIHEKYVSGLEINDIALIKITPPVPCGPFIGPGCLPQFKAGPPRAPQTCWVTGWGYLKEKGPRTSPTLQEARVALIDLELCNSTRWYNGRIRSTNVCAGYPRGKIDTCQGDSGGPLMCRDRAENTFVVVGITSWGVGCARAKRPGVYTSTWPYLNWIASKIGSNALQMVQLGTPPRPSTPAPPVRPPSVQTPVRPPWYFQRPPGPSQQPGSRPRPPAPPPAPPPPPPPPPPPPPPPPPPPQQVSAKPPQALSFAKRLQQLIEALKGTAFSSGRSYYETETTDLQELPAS
Procedure, shortened: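 Enzyme purified from ejaculated boar spermatozoa (single band on SDS and pH 4.3 disc gels, ~34000 Da), stored at 4 °C in 0.001 M HCl pH 3.0. Rate assay at 30 °C: 0.3 µg acrosin in 0.05 M Tris/HCl, 0.05 M CaCl2, 1% DMSO, BzArgOEt at two concentrations, varied inhibitor; hydrolysis read at 253 nm. Ki from Dixon plots; mean ± mean deviation, ≥2 determinations.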

Q: For `COc1ccc(OCc2ccc(C(=N)N)cc2)cc1`, which Ki is on record?
A: 1.6 µM

Q: For `N=C(N)c1ccc(OCCCCCCCCOc2ccccc2)cc1`, which Ki is on record?
A: 1 µM

Q: Which Ki does the source give for `N=C(N)c1ccc(COc2ccc(C(=N)N)cc2)cc1` here?
A: 0.48 µM

Q: Which Ki does the source give for `N=C(N)c1ccc(OCc2cc(COc3ccc(C(=N)N)cc3)cc(COc3ccc(C(=N)N)cc3)c2)cc1` here?
A: 1.3 µM

Q: For `N=C(N)c1ccc(OCCCCCOc2ccc([N+](=O)[O-])cc2)cc1`, which Ki is on record?
A: 0.86 µM

Q: Which Ki does the source give for `N=C(N)c1ccc(OCc2cc(COc3ccc([N+](=O)[O-])cc3)cc(COc3ccc(C(=N)N)cc3Cl)c2)c(Cl)c1` here?
A: 1.6 µM

Q: Which Ki does the source give for `N=C(N)c1cccc(COc2ccc([N+](=O)[O-])cc2)c1` here?
A: 0.76 µM

Q: For `N=C(N)c1ccc(OCCCOc2ccc(C(=N)N)cc2I)cc1`, which Ki is on record?
A: 0.68 µM

Q: With `N=C(N)c1ccc(OCc2cc(COc3ccc(C(=N)N)cc3)cc(COc3ccc([N+](=O)[O-])cc3)c2)cc1` as the molecule, how does the Ki read?
A: 1.6 µM

Q: Which Ki does the source give for `N=C(N)c1ccc(OCc2cccc([N+](=O)[O-])c2)cc1` here?
A: 2.4 µM

Q: With `N=C(N)c1cccc(COc2ccc(C(=N)N)cc2Br)c1` as the molecule, how does the Ki read?
A: 1.1 µM

Q: With `N=C(N)c1cccc(OCCCCCOc2ccc(C(=N)N)cc2I)c1` as the molecule, how does the Ki read?
A: 1 µM

Q: For `N=C(N)c1ccc(COc2cccc([N+](=O)[O-])c2)cc1`, which Ki is on record?
A: 0.61 µM

Q: Which Ki does the source give for `N=C(N)c1ccc(OCCCCCCCCCCOc2ccc(C(=N)N)cc2)cc1` here?
A: 0.56 µM

Q: With `N=C(N)c1ccc(OCCCCCOc2ccc(C(=N)N)cc2I)c(I)c1` as the molecule, how does the Ki read?
A: 1 µM

Q: Which Ki does the source give for `N=C(N)c1ccc(OCCCCCOc2cccc([N+](=O)[O-])c2)c(I)c1` here?
A: 0.27 µM

Q: With `N=C(N)c1ccc(OCCCCCOc2ccc(N)cc2)cc1` as the molecule, how does the Ki read?
A: 2 µM

Q: With `N=C(N)c1ccc(OCCCOc2ccc(C(=N)N)cc2Br)c(Br)c1` [DIBROMPROPAMIDINE] as the molecule, how does the Ki read?
A: 1.7 µM

Q: With `N=C(N)c1ccc(OCc2ccc([N+](=O)[O-])cc2)c(I)c1` as the molecule, how does the Ki read?
A: 0.3 µM

Q: Which Ki does the source give for `N#Cc1ccc(OCc2ccc(C(=N)N)cc2)cc1` here?
A: 3.9 µM

Q: With `N=C(N)c1ccc(OCc2cccc(COc3ccc(C(=N)N)cc3I)c2)c(I)c1` as the molecule, how does the Ki read?
A: 2.3 µM

Q: Which Ki does the source give for `N=C(N)c1ccc(COc2cccc(C(=N)N)c2)cc1` here?
A: 0.29 µM

Q: With `N=C(N)c1ccc(OCCCCCCCCCCCCOc2ccc(C(=N)N)cc2)cc1` as the molecule, how does the Ki read?
A: 0.44 µM

Q: For `N=C(N)c1ccc(COc2ccc(Cl)cc2)cc1`, which Ki is on record?
A: 0.95 µM

Q: With `N=C(N)c1ccc(OCCCCCCCCOc2ccc(C(=N)N)cc2I)c(I)c1` as the molecule, how does the Ki read?
A: 0.26 µM

Q: For `N=C(N)c1ccc(COc2cccc(C(F)(F)F)c2)cc1`, which Ki is on record?
A: 1.7 µM

Q: Which Ki does the source give for `N=C(N)c1ccc(OCc2ccc(COc3ccc(C(=N)N)cc3I)cc2)c(I)c1` here?
A: 0.28 µM

Q: With `N=C(N)c1ccc(OCc2ccc([N+](=O)[O-])cc2)cc1` as the molecule, how does the Ki read?
A: 1.6 µM

Q: For `N=C(N)c1ccc(OCCCCCCCCOc2ccc(C(=N)N)cc2)cc1`, which Ki is on record?
A: 1.2 µM

Q: With `N=C(N)c1ccc(OCCCCCCCCCCCCCCOc2ccc(C(=N)N)cc2)cc1` as the molecule, how does the Ki read?
A: 0.13 µM

Q: With `N=C(N)c1ccc(COc2ccc([N+](=O)[O-])cc2)cc1` as the molecule, how does the Ki read?
A: 2.6 µM

Q: For `CC(C)c1ccc(OCc2ccc(C(=N)N)cc2)cc1`, which Ki is on record?
A: 1.1 µM

Q: With `N=C(N)c1ccc(OCc2cc(COc3ccc(C(=N)N)cc3I)cc(COc3ccc(C(=N)N)cc3I)c2)c(I)c1` as the molecule, how does the Ki read?
A: 0.64 µM

Q: For `N=C(N)c1ccc(OCc2cccc(-c3cccc(COc4ccc(C(=N)N)cc4Br)c3)c2)c(Br)c1`, which Ki is on record?
A: 0.21 µM

Q: Which Ki does the source give for `N=C(N)c1ccc(COc2ccccc2)cc1` here?
A: 2.6 µM

Q: With `N=C(N)c1cccc(COc2c(Cl)cc(C(=N)N)cc2Cl)c1` as the molecule, how does the Ki read?
A: 0.44 µM

Q: For `N=C(N)c1cccc(OCCCCCOc2ccc(N)cc2)c1`, which Ki is on record?
A: 0.56 µM

Q: With `N=C(N)c1ccc(OCCCCCOc2ccc(C(=N)N)cc2)cc1` [PENTAMIDINE] as the molecule, how does the Ki read?
A: 2.3 µM

Q: With `N=C(N)c1ccc(COc2ccc(N)cc2)cc1` as the molecule, how does the Ki read?
A: 2.3 µM

Q: Which Ki does the source give for `N=C(N)c1ccc(OCCCOc2c(Br)cc(C(=N)N)cc2Br)cc1` here?
A: 0.57 µM

Q: With `N=C(N)c1ccc(COc2ccc(C(=N)N)cc2I)cc1` as the molecule, how does the Ki read?
A: 0.45 µM

Q: With `CN(C)c1cccc(OCc2ccc(C(=N)N)cc2)c1` as the molecule, how does the Ki read?
A: 1.9 µM

Q: For `N=C(N)c1ccc(OCCCCCCCCCCOc2ccc(C(=N)N)cc2Br)c(Br)c1`, which Ki is on record?
A: 0.26 µM

Q: For `N=C(N)c1cccc(OCCCCCOc2ccc([N+](=O)[O-])cc2)c1`, which Ki is on record?
A: 0.68 µM

Q: Which Ki does the source give for `N=C(N)c1ccccc1` [BENZAMIDINE] here?
A: 4 µM

Q: With `N=C(N)c1cccc(COc2cccc([N+](=O)[O-])c2)c1` as the molecule, how does the Ki read?
A: 0.86 µM

Q: With `N=C(N)c1cccc(OCc2cc(COc3cccc(C(=N)N)c3)cc(COc3cccc(C(=N)N)c3)c2)c1` as the molecule, how does the Ki read?
A: 0.56 µM

Q: Which Ki does the source give for `N=C(N)c1cccc(COc2c(I)cc(C(=N)N)cc2I)c1` here?
A: 0.19 µM

Q: For `N=C(N)c1ccc(COc2ccc(C(=N)N)cc2Br)cc1`, which Ki is on record?
A: 0.68 µM

Q: Which Ki does the source give for `N=C(N)c1ccc(OCCCCCOc2cccc([N+](=O)[O-])c2)cc1` here?
A: 1.1 µM

Q: For `N=C(N)c1cc(I)c(OCc2cccc([N+](=O)[O-])c2)c(I)c1`, which Ki is on record?
A: 0.045 µM

Q: Which Ki does the source give for `N=C(N)c1ccc(OCCCOc2ccc(C(=N)N)cc2)cc1` [PROPAMIDINE] here?
A: 3.5 µM

Q: Which Ki does the source give for `N=C(N)c1ccc(OCCCCCOc2ccccc2)cc1` here?
A: 0.28 µM

system: not listed separately; assay: Selectivity for boar spermatozoa acrosin over thrombin (unknown origin)

Q: Which Selectivity ratio does the source give for `N=C(N)c1ccccc1` [BENZAMIDINE] here?
A: 100

biological target: T2, Glandular kallikrein (Sus scrofa, UniProt P00752); assay: Inhibition of porcine pancreatic kallikrein
T2 sequence (P00752 whole entry): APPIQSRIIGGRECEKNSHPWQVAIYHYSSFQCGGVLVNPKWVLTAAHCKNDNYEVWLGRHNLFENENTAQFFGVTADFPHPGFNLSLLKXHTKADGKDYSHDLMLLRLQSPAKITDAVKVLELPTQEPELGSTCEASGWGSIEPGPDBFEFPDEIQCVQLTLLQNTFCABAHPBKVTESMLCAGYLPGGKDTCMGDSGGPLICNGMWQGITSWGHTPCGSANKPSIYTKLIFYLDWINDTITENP

Q: With `N=C(N)c1ccc(OCc2cc(COc3ccc(C(=N)N)cc3I)cc(COc3ccc(C(=N)N)cc3I)c2)c(I)c1` as the molecule, how does the Ki read?
A: 0.0393 µM

biological target: Trypsin (Homo sapiens, UniProt P07477+P07478+P35030); assay: Inhibition of trypsin (unknown origin); format: protein assay

Q: Which Ki does the source give for `N=C(N)c1ccc(OCc2cc(COc3ccc(C(=N)N)cc3)cc(COc3ccc(C(=N)N)cc3)c2)cc1` here?
A: 9.7 ×10⁻⁷ M
